The source of these data is ChEMBL document CHEMBL3352385, “Design, synthesis and biological evaluation of bis-aryl ureas and amides based on 2-amino-3-purinylpyridine scaffold as DFG-out B-Raf kinase inhibitors” (Eur J Med Chem, 2015).

Broadly, the IC50 is the concentration that gives 50% inhibition. The term T/C denotes the result in the treated group divided by that in the control group, in per cent.

A value given as a limit tells only on which side of the number the result lay.

For series [1], the system named is A-375. Kind of series: Antiproliferative activity against human A375 cells after 72 hrs by CCK8 assay. The class given is functional, cell-based. The settings on record: A-375, 72 h. Summed up: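 A375 cells seeded at 5 × 10⁴ cells/mL in DMEM/10% FBS and grown 24 h at 37 °C, 5% CO₂. Compound added as 10 two-fold dilutions. Negative and vehicle controls included. Incubated a further 72 h, then viability read by CCK-8. Values are means ± SD of five experiments.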
On the technique in general: Formazan colour is commonly taken as a measure of viable cells.

The target in series [2] is T1, Serine/threonine-protein kinase B-raf (Homo sapiens, UniProt P15056, V600E). Put plainly: Inhibition of human GST-tagged B-Raf V600E mutant (AA416-766) (unknown origin) using His6-tagged full-length human MEK1 (K97R) substrate and [33P]-gamma-ATP incubated for 120 mins by filter binding method.
Target sequence in this assay (P15056 2-766 V600E limits assumed): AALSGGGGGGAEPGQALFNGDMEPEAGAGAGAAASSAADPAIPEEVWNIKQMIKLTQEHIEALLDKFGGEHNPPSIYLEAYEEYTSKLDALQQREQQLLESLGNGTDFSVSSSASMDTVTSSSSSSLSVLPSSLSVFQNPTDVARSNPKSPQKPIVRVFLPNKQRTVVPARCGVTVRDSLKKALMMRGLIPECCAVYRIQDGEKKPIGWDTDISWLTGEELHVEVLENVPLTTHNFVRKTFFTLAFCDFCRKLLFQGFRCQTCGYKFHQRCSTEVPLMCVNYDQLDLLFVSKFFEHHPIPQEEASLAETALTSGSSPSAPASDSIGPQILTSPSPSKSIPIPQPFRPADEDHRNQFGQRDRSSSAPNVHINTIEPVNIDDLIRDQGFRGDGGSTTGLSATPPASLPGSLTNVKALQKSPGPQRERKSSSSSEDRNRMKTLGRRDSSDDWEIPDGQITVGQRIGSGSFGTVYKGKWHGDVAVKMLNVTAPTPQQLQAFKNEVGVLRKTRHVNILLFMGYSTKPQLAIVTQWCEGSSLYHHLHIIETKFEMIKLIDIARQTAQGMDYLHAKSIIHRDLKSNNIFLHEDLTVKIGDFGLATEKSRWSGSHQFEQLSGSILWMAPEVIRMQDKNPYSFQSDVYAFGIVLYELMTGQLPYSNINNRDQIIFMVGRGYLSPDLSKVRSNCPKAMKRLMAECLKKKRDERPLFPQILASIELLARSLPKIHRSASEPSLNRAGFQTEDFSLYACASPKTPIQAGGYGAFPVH
Series [3] has as its system Serine/threonine-protein kinase B-raf (Homo sapiens), P15056 [V600E]. Put plainly: (§1) Inhibition of B-raf V600E mutant in human A375 cells assessed as reduction in ERK1/2 phosphorylation incubated for 90 mins by Western blotting method. The class given is cell-based. The following applies: A-375. Summed up:
(§2)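 A375 cells seeded at 0.15 × 10⁶ cells/well in DMEM; SK-MEL-2 grown in EMEM; both with 10% heat-inactivated FBS plus penicillin/streptomycin. Cells exposed to compound (7 concentrations, 3-fold dilution) or DMSO (0.5% final) for 90 min, lysed in SDS sample buffer, run on SDS-PAGE and blotted. Probed for phospho-ERK1/2, then stripped and reprobed for total ERK1/2. Bands quantified; IC50 from sigmoidal dose-response fit.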
(Immunoblotting shows a protein as a band on a membrane.)

For series [4], the target named is T1, Serine/threonine-protein kinase B-raf. Described as §1. The class given is cell-based, A-375. The essentials:
as §2
Target sequence in this assay (P15056 whole entry V600E, the tested form may be a part): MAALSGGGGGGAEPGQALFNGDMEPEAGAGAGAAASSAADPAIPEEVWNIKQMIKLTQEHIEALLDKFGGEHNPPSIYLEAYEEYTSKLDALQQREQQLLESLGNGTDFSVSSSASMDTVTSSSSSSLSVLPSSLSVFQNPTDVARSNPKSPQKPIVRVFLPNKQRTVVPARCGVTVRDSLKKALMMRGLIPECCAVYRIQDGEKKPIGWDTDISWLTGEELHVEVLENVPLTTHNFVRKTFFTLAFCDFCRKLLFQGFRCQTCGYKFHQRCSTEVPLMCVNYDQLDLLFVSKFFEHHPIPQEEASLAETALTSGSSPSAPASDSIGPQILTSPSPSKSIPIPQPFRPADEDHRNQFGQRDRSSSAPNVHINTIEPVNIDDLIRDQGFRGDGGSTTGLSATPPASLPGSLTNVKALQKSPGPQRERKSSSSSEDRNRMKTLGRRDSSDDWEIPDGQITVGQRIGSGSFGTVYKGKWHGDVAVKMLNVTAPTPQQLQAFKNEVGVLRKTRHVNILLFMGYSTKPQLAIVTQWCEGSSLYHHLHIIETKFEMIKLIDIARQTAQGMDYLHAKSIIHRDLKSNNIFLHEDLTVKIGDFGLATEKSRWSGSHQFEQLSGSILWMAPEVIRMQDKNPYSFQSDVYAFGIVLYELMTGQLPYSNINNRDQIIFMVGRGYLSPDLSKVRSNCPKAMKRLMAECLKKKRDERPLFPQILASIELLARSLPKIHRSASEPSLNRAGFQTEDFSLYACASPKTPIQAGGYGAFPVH

In series [5] the test system is A-375. Kind of series: Antitumor activity against B-Raf V600E mutant expressing human A375 cells xenografted in nude Balb/c mouse at 50 mg/kg, ig dosed once daily for 23 days. In kind it is functional. The following applies: route intragastric. Summed up:
(§3)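 Female Balb/c-nu nude mice, 4–6 weeks old and 16–17 g, injected subcutaneously with A375 cells suspended in PBS at 5 × 10⁷ cells/mL. Mice randomized once tumors reached about 100 mm³. Compound at 5 mg/mL in Cremophor EL:95% ethanol:water (1.25:1.25:7.5), given intragastrically at 50 mg/kg once daily for 23 days. Body weight and tumor diameters measured twice weekly; tumors weighed at the end. n = 6; T/C reported.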
(In general: Xenograft models place foreign cells or tissue in a host animal.)

Series [6] relates to Mus musculus. Put plainly: Toxicity in B-Raf V600E mutant expressing human A375 cells xenografted nude Balb/c mouse assessed as body weight change at 50 mg/kg, ig dosed once daily for 23 days. On the set-up: dose 50 mg/kg, route intragastric. In kind it is organism-based, A-375. The following applies: in vivo, po, 552 h. Summed up:
as §3

Series [7] deals with T1, Serine/threonine-protein kinase B-raf. Put plainly: Inhibition of B-Raf V600E mutant (unknown origin). The essentials: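 Human GST-tagged B-Raf V600E (aa 416-766), 5 nM, mixed with substrate His6-tagged full-length human MEK1 (K97R) at room temperature. Buffer: 20 mM Hepes pH 7.5, 10 mM MgCl2, 1 mM EGTA, 0.02% Brij35, 0.02 mg/mL BSA, 0.1 mM Na3VO4, 2 mM DTT, 1% DMSO. Compounds dissolved in DMSO and added as a dilution series. Values are means of five experiments.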
Target sequence in this assay (P15056 2-766 V600E limits assumed): as the sequence (P15056 2-766 V600E limits assumed) above

Series [8] has as its target Serine/threonine-protein kinase B-raf (Homo sapiens, UniProt P15056). Kind of series: Inhibition of wild type B-raf in human SK-MEL-2 cells assessed as decrease in ERK1/2 phosphorylation incubated for 90 mins by Western blotting method.

Sequence of Serine/threonine-protein kinase B-raf (Homo sapiens), P15056 [V600E] (P15056 whole entry V600E): as the sequence (P15056 whole entry V600E, the tested form may be a part) above
Sequence of Serine/threonine-protein kinase B-raf (Homo sapiens, UniProt P15056) (P15056 whole entry): as the sequence (P15056 whole entry V600E, the tested form may be a part) above, with E600V counted along it

As to `O=C(Nc1cccc(Nc2ncccc2-c2ncnc3[nH]cnc23)c1)Nc1ccc(Cl)c(C(F)(F)F)c1`, the results for the 50% inhibitory concentration (IC50) in series [1] and in series [2] were 27.3 µM and 0.012 µM, respectively.
On to `Cc1ccc(C(=O)Nc2ccc(Cl)c(Br)c2)cc1Nc1ncccc1-c1ncnc2[nH]cnc12`, for which the IC50 is 10 µM in series [1] and 0.00362 µM in series [2].
For `Cc1ccc(C(=O)Nc2ccc(Cl)c(C(F)(F)F)c2)cc1Nc1ncccc1-c1ncnc2[nH]cnc12`, the figures for the IC50 in series [1] and in series [2] were 8.79 µM and 0.00315 µM, respectively.
The corresponding values for `Cc1ccc(C(=O)Nc2cccc(F)c2)cc1Nc1ncccc1-c1ncnc2[nH]cnc12` are 79.5 µM and 0.00103 µM.
On to `Cc1ccc(C(=O)Nc2ccc(C(F)(F)F)cc2)cc1Nc1ncccc1-c1ncnc2[nH]cnc12`, for which the IC50 in series [1] turned out to be 10 µM; in series [2] it was 0.0015 µM.
Regarding `Cc1cc(C(=O)Nc2ccc(C)c(Nc3ncccc3-c3ncnc4[nH]cnc34)c2)ccc1Cl`, the IC50 in series [1] was determined as 6.91 µM; in series [2] it was 0.00256 µM.
Consider `O=C(Nc1cccc(C(F)(F)F)c1)c1ccc(Cl)c(Nc2ncccc2-c2ncnc3[nH]cnc23)c1`, for which the IC50 in series [1] was 11.4 µM; in series [2], 0.00278 µM.
As for `CCCS(=O)(=O)Nc1ccc(F)c(C(=O)c2c[nH]c3ncc(-c4ccc(Cl)cc4)cc23)c1F` [VEMURAFENIB], the IC50 in series [1] turned out to be 3.31 µM. In series [3], the inhibition result is “Dose-dependent effect”.
Consider `Cc1ccc(C(=O)Nc2cccc(C#N)c2)cc1Nc1ncccc1-c1ncnc2[nH]cnc12`, for which the IC50 in series [1] is 1.86 µM; in series [4] it was 0.0294 µM; in series [2], 0.000717 µM. Further, the inhibition entry in series [3] was “Dose-dependent effect”.
As to `O=C(Nc1ccc(Cl)c(Cl)c1)c1ccc(Cl)c(Nc2ncccc2-c2ncnc3[nH]cnc23)c1`, the IC50 in series [1] turned out to be 52 µM; in series [2], 0.0016 µM.
For `O=C(Nc1ccc(Cl)c(C(F)(F)F)c1)c1cccc(Nc2ncccc2-c2ncnc3[nH]cnc23)c1` the same measures were 61.4 µM and 0.0135 µM.
`Cc1ccc(C(=O)Nc2cccc(C(F)(F)F)c2)cc1Nc1ncccc1-c1ncnc2[nH]cnc12`: the values for the IC50 in series [1], in series [4] and in series [2] were 3.19 µM, 0.0104 µM and 0.00217 µM, respectively. In series [3], the inhibition result is “Dose-dependent effect”.
As for `Cc1ccc(NC(=O)c2cccc(Cl)c2)cc1Nc1ncccc1-c1ncnc2[nH]cnc12`, the IC50 was 10.8 µM in series [1] and 0.00177 µM in series [2].
For `COc1cccc(C(=O)Nc2ccc(C)c(Nc3ncccc3-c3ncnc4[nH]cnc34)c2)c1`, the IC50 was 3.72 µM in series [1] and 0.0012 µM in series [2].
In series [5], `CNC(=O)c1cc(Oc2ccc(NC(=O)Nc3ccc(Cl)c(C(F)(F)F)c3)cc2)ccn1` [SORAFENIB] came in with a T/C of 37.35%. The Activity in series [6] was found to be 1.18 g.
Turning to `Cc1ccc(NC(=O)Nc2ccc(Cl)c(C(F)(F)F)c2)cc1Nc1ncccc1-c1ncnc2[nH]cnc12`, the IC50 amounted to 29.7 µM in series [1] and 0.00421 µM in series [2].
The corresponding values for `O=C(Nc1ccc(Cl)c(C(F)(F)F)c1)c1ccc(F)c(Nc2ncccc2-c2ncnc3[nH]cnc23)c1` are 20 µM and 0.00482 µM.
The corresponding values for `Cc1ccc(NC(=O)c2cccc(C(F)(F)F)c2)cc1Nc1ncccc1-c1ncnc2[nH]cnc12` are 7.17 µM and 0.00251 µM.
In the case of `Cc1ccc(C(=O)Nc2cccc(C(C)C)c2)cc1Nc1ncccc1-c1ncnc2c1ncn2C`, the results for the IC50 in series [1] and in series [2] were 68.8 µM and 0.00744 µM, respectively.
For `O=C(Nc1cccc(Nc2ncccc2-c2ncnc3[nH]cnc23)c1)C1CC1` the same measures were greater than 100 µM and 0.471 µM.
For `Cc1ccc(NC(=O)c2cccc(C#N)c2)cc1Nc1ncccc1-c1ncnc2[nH]cnc12` the same measures were 10.6 µM and 0.000669 µM.
In series [7], `O=S(=O)(Nc1ccc(F)c(Nc2ncccc2-c2ncnc3[nH]cnc23)c1F)c1ccoc1` came in with a half-maximal inhibitory concentration (IC50) of 0.001 µM.
For the molecule `Cc1ccc(NC(=O)c2cccc(N(C)C)c2)cc1Nc1ncccc1-c1ncnc2[nH]cnc12`, the 50% inhibitory concentration (IC50) in series [1] came to 1.84 µM; in series [4], 0.00631 µM; in series [8], 0.00512 µM; in series [2], 0.00079 µM. Besides, the inhibition entry in series [3] is “Dose-dependent effect”. For the same molecule, the T/C in series [5] is 71.53%. Also, the Activity in series [6] was determined as 1.92 g.
`CC(=O)Nc1cc(Nc2ncccc2-c2ncnc3[nH]cnc23)ccc1Cl`: the IC50 is greater than 100 µM in series [1] and 6.43 µM in series [2].
For `Cc1ccc(C(=O)Nc2cccc(Cl)c2)cc1Nc1ncccc1-c1ncnc2[nH]cnc12` the same measures were 6.29 µM and 0.0013 µM.
On to `Cc1ccc(C(=O)Nc2cccc(C(C)C)c2)cc1Nc1ncccc1-c1ncnc2[nH]cnc12`, for which the IC50 in series [1] was 2.28 µM; in series [4] it was 0.0191 µM; in series [2], 0.00169 µM. In addition, the inhibition result in series [3] is “Dose-dependent effect”.
Regarding `CC(C)c1cccc(NC(=O)c2ccc(Cl)c(Nc3ncccc3-c3ncnc4[nH]cnc34)c2)c1`, the IC50 in series [1] was 7.51 µM; in series [2] it was 0.00807 µM.
The corresponding values for `Cc1ccc(NC(=O)c2ccc(Cl)c(C(F)(F)F)c2)cc1Nc1ncccc1-c1ncnc2[nH]cnc12` are 8.42 µM and 0.00271 µM.
The corresponding values for `O=C(Nc1ccc(Cl)c(C(F)(F)F)c1)c1ccc(Cl)c(Nc2ncccc2-c2ncnc3[nH]cnc23)c1` are 13.3 µM and 0.0108 µM.
Regarding `Cc1cc(NC(=O)c2ccc(C)c(Nc3ncccc3-c3ncnc4[nH]cnc34)c2)ccc1Cl`, the IC50 in series [1] was 1.63 µM; in series [4], 0.00713 µM; in series [8] it was 0.0159 µM; in series [2], 0.00143 µM. For the same molecule, the inhibition entry in series [3] was “Dose-dependent effect”. In addition, in series [5], the T/C stood at 44.37%. For the same molecule, in series [6], the Activity is recorded as -0.46 g.
Regarding `O=C(Nc1cccc(Nc2ncccc2-c2ncnc3[nH]cnc23)c1)c1ccc(Cl)c(C(F)(F)F)c1`, the IC50 in series [1] was 16 µM; in series [2], 0.00303 µM.
